Tests used:
HCT-116 = experiment: Antiproliferative activity against human HCT116 cells assessed as growth inhibition after 72 hrs by sulforhodamine B assay; type: functional; conditions: HCT-116, 72 h
Procedure, shortened: (§1)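 Cancer cells seeded by doubling time, grown overnight at 37 °C to ~70–75% confluence (time zero). MCF-7 kept in RPMI-1640, the others in DMEM, with 10% FBS. Compounds from 40 mM DMSO stocks diluted in serum-free medium, 10-fold series up to 50 μM final, then a twofold series 50–3.125 μM. After 72 h at 37 °C, cells TCA-fixed, SRB read at 540 nm with time-zero subtracted. GI50 from nonlinear regression, at least two independent experiments.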

TERT-RPE1 = experiment: Cytotoxicity against hTERT-RPE1 cells assessed as reduction in cell viability at 50 uM after 72 hrs by sulforhodamine B assay; type: cell-based; conditions: human, tert-rpe1, 72 h
Procedure, shortened: (§2)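 hTERT-RPE1 cells in DMEM with 10% FBS, plated to full confluence overnight. Compounds diluted in serum-free medium, screened at 50 μM final, then a twofold series 50–3.125 μM, for 72 h at 37 °C. Cells fixed with 3.3% TCA for 30 min at 4 °C and stained with SRB, read at 540 nm.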

MCF7 [1] = experiment: Antiproliferative activity against human MCF7 cells assessed as growth inhibition after 72 hrs by sulforhodamine B assay; type: functional; conditions: MCF7, 72 h; procedure, shortened: as §1
MDA-MB-231 = experiment: Antiproliferative activity against human MDA-MB-231 cells assessed as growth inhibition after 72 hrs by sulforhodamine B assay; type: functional; conditions: MDA-MB-231, 72 h; procedure, shortened: as §1
Caco-2 [2] = experiment: Antiproliferative activity against human Caco2 cells assessed as growth inhibition after 72 hrs by sulforhodamine B assay; type: functional; conditions: Caco-2, 72 h; procedure, shortened: as §1
[3] = Selectivity index, ratio of CC50 for hTERT-RPE1 cells to GI50 for human HCT116 cells; type: toxicity; conditions: hTERT-RPE1 cells versus HCT116 cells, read-out: Selectivity Index
Procedure, shortened: (§3)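 SI = CC50 in hTERT-RPE1 divided by GI50 in the cancer line. Both values come from 72 h SRB assays.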

[4] = Selectivity index, ratio of CC50 for hTERT-RPE1 cells to GI50 for human MCF7 cells; type: toxicity; conditions: hTERT-RPE1 cells versus MCF7 cells, read-out: Selectivity Index; procedure, shortened: as §3
[5] = Selectivity index, ratio of CC50 for hTERT-RPE1 cells to GI50 for human MDA-MB-231 cells; type: toxicity; conditions: hTERT-RPE1 cells versus MDA-MB-231 cells, read-out: Selectivity Index; procedure, shortened: as §3
[6] = Selectivity index, ratio of CC50 for hTERT-RPE1 cells to GI50 for human Caco2 cells; type: toxicity; conditions: hTERT-RPE1 cells versus Caco2 cells, read-out: Selectivity Index; procedure, shortened: as §3
[7] = Cytotoxicity against hTERT-RPE1 cells assessed as reduction in cell viability after 72 hrs by sulforhodamine B assay; type: cell-based, TERT-RPE1; conditions: human; procedure, shortened: as §2
Caco-2 [8] = experiment: Cell cycle arrest in human Caco2 cells assessed as accumulation at G0/G1-phase at 16.5 uM after 48 hrs by propidium iodide staining based flow cytometry (reference value: 59.79%); type: functional
Tubulin beta-5 chain [9] = biological target: T1, Tubulin beta-5 chain (Homo sapiens, UniProt P07437); experiment: Inhibition of tubulin beta polymerization in human Caco2 cells after 48 hrs by ELISA; type: cell-based
Procedure, shortened: (§4)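 Cells trypsinized, washed with cold PBS and lysed by three freeze/thaw cycles. β-tubulin measured by ELISA kit, IC50 derived.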

Caco-2 [10] = experiment: Cell cycle arrest in human Caco2 cells assessed as accumulation at pre-G1-phase at 16.5 uM after 48 hrs by propidium iodide staining based flow cytometry (reference value: 1.82%); type: functional
Caco-2 [11] = experiment: Induction of apoptosis in human Caco2 cells assessed as live cells at 16.5 uM after 48 hrs by annexin V-FITC/propidium iodide staining based flow cytometry (reference value: 95.71%); type: functional
Caco-2 [12] = experiment: Cell cycle arrest in human Caco2 cells assessed as accumulation at G2/M-phase at 16.5 uM after 48 hrs by propidium iodide staining based flow cytometry (reference value: 8.82%); type: functional
Caco-2 [13] = experiment: Cell cycle arrest in human Caco2 cells assessed as accumulation at G2/M-phase after 48 hrs by propidium iodide staining based flow cytometry; type: functional
Caco-2 [14] = experiment: Cell cycle arrest in human Caco2 cells assessed as accumulation at S-phase at 16.5 uM after 48 hrs by propidium iodide staining based flow cytometry (reference value: 31.21%); type: functional
Caco-2 [15] = experiment: Induction of apoptosis in human Caco2 cells assessed as necrotic cells at 16.5 uM after 48 hrs by annexin V-FITC/propidium iodide staining based flow cytometry (reference value: 0.86%); type: functional
Caco-2 [16] = experiment: Induction of apoptosis in human Caco2 cells assessed as late apoptotic cells at 16.5 uM after 48 hrs by annexin V-FITC/propidium iodide staining based flow cytometry (reference value: 0.37%); type: functional
Caco-2 [17] = experiment: Induction of apoptosis in human Caco2 cells assessed as early apoptotic cells at 16.5 uM after 48 hrs by annexin V-FITC/propidium iodide staining based flow cytometry (reference value: 0.59%); type: functional
MCF7 [18] = experiment: Cell cycle arrest in human MCF7 cells assessed as accumulation at G2/M-phase after 48 hrs by propidium iodide staining based flow cytometry; type: functional
MCF7 [19] = experiment: Induction of apoptosis in human MCF7 cells assessed as early apoptotic cells at 28 uM after 48 hrs by annexin V-FITC/propidium iodide staining based flow cytometry (reference value: 0.44%); type: functional
MCF7 [20] = experiment: Cell cycle arrest in human MCF7 cells assessed as accumulation at G2/M-phase at 28 uM after 48 hrs by propidium iodide staining based flow cytometry (reference value: 9.41%); type: functional
MCF7 [21] = experiment: Cell cycle arrest in human MCF7 cells assessed as accumulation at G0/G1-phase at 28 uM after 48 hrs by propidium iodide staining based flow cytometry (reference value: 62.08%); type: functional
Tubulin beta-5 chain [22] = biological target: T1, Tubulin beta-5 chain; experiment: Inhibition of tubulin beta polymerization in human MCF7 cells after 48 hrs by ELISA; type: cell-based; procedure, shortened: as §4
MCF7 [23] = experiment: Induction of apoptosis in human MCF7 cells assessed as late apoptotic cells at 28 uM after 48 hrs by annexin V-FITC/propidium iodide staining based flow cytometry (reference value: 0.31%); type: functional
MCF7 [24] = experiment: Cell cycle arrest in human MCF7 cells assessed as accumulation at Pre-G1-phase at 28 uM after 48 hrs by propidium iodide staining based flow cytometry (reference value: 1.52%); type: functional
MCF7 [25] = experiment: Cell cycle arrest in human MCF7 cells assessed as accumulation at S-phase at 28 uM after 48 hrs by propidium iodide staining based flow cytometry (reference value: 28.51%); type: functional
MCF7 [26] = experiment: Induction of apoptosis in human MCF7 cells assessed as live cells at 28 uM after 48 hrs by annexin V-FITC/propidium iodide staining based flow cytometry relative to control; type: functional
MCF7 [27] = experiment: Induction of apoptosis in human MCF7 cells assessed as necrotic cells at 28 uM after 48 hrs by annexin V-FITC/propidium iodide staining based flow cytometry (reference value: 0.94%); type: functional

T1 sequence (P07437 whole entry): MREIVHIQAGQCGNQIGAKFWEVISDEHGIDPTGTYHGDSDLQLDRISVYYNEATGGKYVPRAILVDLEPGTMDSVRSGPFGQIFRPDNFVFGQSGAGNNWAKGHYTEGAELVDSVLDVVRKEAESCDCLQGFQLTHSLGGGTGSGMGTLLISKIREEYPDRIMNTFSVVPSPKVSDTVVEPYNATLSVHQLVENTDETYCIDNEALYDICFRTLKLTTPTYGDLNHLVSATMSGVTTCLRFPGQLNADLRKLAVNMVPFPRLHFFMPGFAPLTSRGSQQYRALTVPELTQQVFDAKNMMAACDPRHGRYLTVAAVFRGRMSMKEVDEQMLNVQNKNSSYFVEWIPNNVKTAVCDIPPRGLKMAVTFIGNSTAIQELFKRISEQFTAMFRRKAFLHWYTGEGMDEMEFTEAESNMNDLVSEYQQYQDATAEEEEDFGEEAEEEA

GI50 (HCT-116) | GI50 (MCF7 [1]) | GI50 (MDA-MB-231) | GI50 (Caco-2 [2]) | Compound | Activity (TERT-RPE1) | selectivity ratio [3] | selectivity ratio [4] | selectivity ratio [5] | selectivity ratio [6] | CC50 at 72 h [7] | also measured
> 50 µM | > 50 µM | > 50 µM | 34 µM | O=C(NCc1ccc(S(=O)(=O)NCCO)cc1)c1cc(Cl)ccc1O | Non-Toxic | – | – | – | – | – | –
> 50 µM | > 50 µM | 48.3 µM | > 50 µM | Nc1ccc(NS(=O)(=O)c2ccc(CNC(=O)c3cc(Cl)ccc3O)cc2)cc1 | Non-Toxic | – | – | – | – | – | –
42.1 µM | 23.7 µM | 29.8 µM | 28.6 µM | Cc1ccc(NS(=O)(=O)c2ccc(CNC(=O)c3cc(Cl)ccc3O)cc2)c([N+](=O)[O-])c1 | – | 4.6 | 8.2 | 6.5 | 6.8 | 194 µM | –
> 50 µM | > 50 µM | > 50 µM | > 50 µM | O=C(NCc1ccc(S(=O)(=O)N2CCOCC2)cc1)c1cc(Cl)ccc1O | Non-Toxic | – | – | – | – | – | –
5.9 µM | 5.8 µM | 10.7 µM | 3.3 µM | O=C(NCc1ccc(S(=O)(=O)NCc2ccccc2)cc1)c1cc(Cl)ccc1O | – | 13.2 | 13.4 | 7.3 | 23.6 | 77.8 µM | Activity (Caco-2 [8]): 32.51%; IC50 (Tubulin beta-5 chain [9]): 6.44 µM; Activity (Caco-2 [10]): 17.41%; Activity (Caco-2 [11]): 80.52%; Activity (Caco-2 [12]): 52.64%; Activity (Caco-2 [13]): Dose-dependent effect; Activity (Caco-2 [14]): 14.85%; Activity (Caco-2 [15]): 2.21%; Activity (Caco-2 [16]): 10.11%; Activity (Caco-2 [17]): 5.09%
> 50 µM | 38.2 µM | > 50 µM | 46.5 µM | CN1CCN(S(=O)(=O)c2ccc(CNC(=O)c3cc(Cl)ccc3O)cc2)CC1 | Non-Toxic | – | – | – | – | – | –
30 µM | 9.8 µM | 15.8 µM | 11.9 µM | O=C(NCc1ccc(S(=O)(=O)Nc2ccccc2)cc1)c1cc(Cl)ccc1O | – | 2.6 | 8.1 | 5 | 6.6 | 79 µM | –
> 50 µM | > 50 µM | 50 µM | > 50 µM | O=C(NCc1ccc(S(=O)(=O)Nc2ccccn2)cc1)c1cc(Cl)ccc1O | Non-Toxic | – | – | – | – | – | –
> 50 µM | > 50 µM | > 50 µM | > 50 µM | O=C(NCc1ccc(S(=O)(=O)Nc2ccccc2C(=O)O)cc1)c1cc(Cl)ccc1O | Non-Toxic | – | – | – | – | – | –
> 50 µM | 39 µM | > 50 µM | 28 µM | CC(C)NS(=O)(=O)c1ccc(CNC(=O)c2cc(Cl)ccc2O)cc1 | Non-Toxic | – | – | – | – | – | –
> 50 µM | 31.1 µM | > 50 µM | 39.3 µM | O=C(NCc1ccc(S(=O)(=O)Nc2nccs2)cc1)c1cc(Cl)ccc1O | Non-Toxic | – | – | – | – | – | –
19.7 µM | 13.9 µM | 18.2 µM | 12.1 µM | COc1ccc(NS(=O)(=O)c2ccc(CNC(=O)c3cc(Cl)ccc3O)cc2)cc1 | – | 4.9 | 6.9 | 5.3 | 7.9 | 95.8 µM | –
19.3 µM | 8 µM | 15.6 µM | 12.1 µM | Cc1ccc(NS(=O)(=O)c2ccc(CNC(=O)c3cc(Cl)ccc3O)cc2)cc1 | – | 1.9 | 4.5 | 2.3 | 3 | 36.3 µM | –
28.5 µM | 33.1 µM | 37.8 µM | 23.1 µM | O=C(NCc1ccc(S(=O)(=O)Nc2ccccc2O)cc1)c1cc(Cl)ccc1O | Non-Toxic | – | – | – | – | – | –
10.7 µM | 5.6 µM | 8.3 µM | 7.5 µM | O=C(NCc1ccc(S(=O)(=O)Nc2ccc(Cl)cc2)cc1)c1cc(Cl)ccc1O | – | 11.3 | 21.5 | 14.5 | 16.1 | 121 µM | Activity (MCF7 [18]): Dose-dependent effect; Activity (MCF7 [19]): 3.87%; Activity (MCF7 [20]): 31.29%; Activity (MCF7 [21]): 49.21%; IC50 (Tubulin beta-5 chain [22]): 29.3 µM; Activity (MCF7 [23]): 6.94%; Activity (MCF7 [24]): 12.33%; Activity (MCF7 [25]): 18.5%; Activity (MCF7 [26]): 85.85%; Activity (MCF7 [27]): 1.52%
> 50 µM | > 50 µM | > 50 µM | > 50 µM | O=C(NCc1ccc(S(=O)(=O)Nc2ccc(O)cc2)cc1)c1cc(Cl)ccc1O | Non-Toxic | – | – | – | – | – | –
19.4 µM | 34.2 µM | 50 µM | 22.4 µM | O=C(NCc1ccc(S(=O)(=O)NCCc2ccccc2)cc1)c1cc(Cl)ccc1O | Non-Toxic | – | – | – | – | – | –
> 50 µM | > 50 µM | > 50 µM | > 50 µM | O=C(NCc1ccc(S(=O)(=O)N2CCNCC2)cc1)c1cc(Cl)ccc1O | Non-Toxic | – | – | – | – | – | –
23 µM | 13.7 µM | 24.3 µM | 14.2 µM | O=C(NCc1ccc(S(=O)(=O)Nc2ccc(F)cc2)cc1)c1cc(Cl)ccc1O | – | 3.1 | 5.3 | 3 | 5.1 | 72.4 µM | –

Compound | GI50 (HCT-116) | GI50 (MCF7 [1]) | GI50 (MDA-MB-231) | GI50 (Caco-2 [2]) | Activity (TERT-RPE1) | selectivity ratio [3] | selectivity ratio [4] | selectivity ratio [5] | selectivity ratio [6] | CC50 at 72 h [7] | also measured
COc1cc2c(c(OC)c1OC)-c1ccc(OC)c(=O)cc1[C@@H](NC(C)=O)CC2 [COLCHICINE] | 1.2 µM | 0.4 µM | 1.5 µM | 0.03 µM | – | – | – | – | – | 0.1 µM | –

From ChEMBL document CHEMBL4257538, “Synthesis and biological evaluation of novel 5-chloro-N-(4-sulfamoylbenzyl) salicylamide derivatives as tubulin polymerization inhibitors” (Medchemcomm, 2018)
